Laboratory results reported in ChEMBL document CHEMBL1135676, “Comparative molecular field analysis of substrates for an aryl sulfotransferase based on catalytic mechanism and protein homology modeling” (J Med Chem, 2002).

target: Sulfotransferase 1A1 (Rattus norvegicus, UniProt P17988); experiment: Ratio of kcat/Km determined for catalytic efficiency in sulfonation against AST IV
Outline: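 Recombinant rat hepatic AST IV, expressed in E. coli and purified. Each reaction held 1.0 μg enzyme, 0.2 mM PAPS, 8.3 mM 2-mercaptoethanol, varying substrate and 0.25 M potassium phosphate at pH 7.0. Mixtures were preincubated 2 min at 37 °C, started with enzyme, run 10 min at 37 °C and stopped with methanol. Substrate-dependent PAP formation was read by HPLC and corrected with substrate-free controls. kcat is in min⁻¹ and apparent Km in M.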

Chain of Sulfotransferase 1A1 (P17988 whole entry): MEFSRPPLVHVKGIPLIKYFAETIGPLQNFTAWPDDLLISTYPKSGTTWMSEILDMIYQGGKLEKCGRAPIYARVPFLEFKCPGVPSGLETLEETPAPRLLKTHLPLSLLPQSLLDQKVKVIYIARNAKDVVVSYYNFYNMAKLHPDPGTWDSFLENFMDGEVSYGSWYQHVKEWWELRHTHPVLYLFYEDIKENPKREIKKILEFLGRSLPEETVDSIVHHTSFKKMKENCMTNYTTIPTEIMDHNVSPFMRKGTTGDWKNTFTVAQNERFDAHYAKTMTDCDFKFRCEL

SMILES | Ratio
CCCCCC[C@H](O)c1ccccc1 | 8.8
CC[C@H](O)c1ccccc1 | 1.4
CCCc1ccc(O)cc1 | 2410
CC(=O)Nc1ccc(O)cc1 [ACETAMINOPHEN] | 66.7
CCCCC[C@H](O)c1ccccc1 | 10.2
Cc1ccc(CO)cc1 | 28.7
Oc1ccc(C23C[C@H]4C[C@@H](C2)C[C@@H](C3)C4)cc1 | 1600
C[C@@H](O)c1ccccc1 | 0.4
O=C(CBr)Nc1ccc(O)cc1 | 146
CCCCCCCc1ccc(CO)cc1 | 11
OCc1c[nH]c2ccccc12 [INDOLE-3-CARBINOL] | 38.9
CCCCCCCCCc1ccc(O)cc1 [4-NONYLPHENOL] | 28.3
CN[C@@H](C)C(O)c1ccccc1 (stereo partly drawn) | 0.1
CCCCc1ccc(O)cc1 | 2230
CCCC[C@H](O)c1ccccc1 | 103
CCCCc1ccc(CO)cc1 | 147
Cc1ccc(O)cc1 [p-CRESOL] | 1080
CCCCCCCc1ccc(O)cc1 | 73.4
CN[C@H](C)[C@H](O)c1ccccc1 | 0.1
OCc1cccc2ccccc12 | 29.4
Oc1ccc(-c2ccccc2)cc1 | 79.1
COC(=O)[C@@H](N)Cc1ccc(O)cc1 [TYROSINE METHYL ESTER] | 3

SMILES | Ratio
O=[N+]([O-])c1ccc(O)c(Cl)c1 | 190
CCCCCCc1ccc(CO)cc1 | 109
CCCc1ccc(CO)cc1 | 151
C[C@H](O)c1ccccc1 | 4.6
CCCCCc1ccc(O)cc1 | 784
CCN(O)c1ccccc1 | 14.2
Oc1ccc2ccccc2c1 [BETANAPHTHOL] | 4790
CCCN(O)c1ccccc1 | 20.8
CN(O)c1ccccc1 | 24.2
OCc1ccccc1 [BENZYL ALCOHOL] | 20.7
CC(C)[C@H](O)c1ccccc1 | 0.2
OC1CCCc2ccccc21 (stereo not drawn) | 32.4
ONc1ccccc1 | 6.3
CCC[C@H](O)c1ccccc1 | 0.8
CCCCCc1ccc(CO)cc1 | 185
OCc1ccoc1 | 0.4
O=[N+]([O-])c1ccc(CO)cc1 [PARANITROBENZYL ALCOHOL] | 3.5
OCc1ccc2ccccc2c1 | 101
ONc1ccc(Cl)cc1 | 45.6
Oc1ccccc1 [PHENOL] | 625
CCc1ccc(O)cc1 | 1390
